ChEMBL document CHEMBL1955833, “Wnt inhibition correlates with human embryonic stem cell cardiomyogenesis: a structure-activity relationship study based on inhibitors for the Wnt response” (J Med Chem, 2012)

Columns and labels:
[1] = Inhibition of beta-catenin-dependent canonical Wnt3 pathway in human HEK293T cells by luciferase reporter gene assay; format: cell-based; conditions: HEK-293T
[2] = system: HEK-293T; experiment: Cytotoxicity against human HEK293T cells at 0.2 to 20 uM after 24 hrs by alamar blue assay; format: cell-based
[3] = Cardiogenic activity in human embryonic stem cells at 2 uM by MYH6 reporter gene assay relative to control; format: functional, Embryonic stem cell
[4] = Cardiogenic activity in human embryonic stem cells at 2.5 uM by MYH6 reporter gene assay relative to control; format: functional, Embryonic stem cell
[5] = Inhibition of beta-catenin-dependent canonical Wnt3A pathway in human HEK293T cells at 1 uM by luciferase reporter gene assay; format: cell-based; conditions: HEK-293T
Summary of the method: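 HEK293T cells transiently co-transfected with Super(8x)TOPflash (TCF-firefly luciferase), TK-Renilla luciferase for normalization, and a Wnt3A-expressing vector to activate the pathway. Compounds tested at a single concentration of 1 μM, alongside untreated and DMSO vehicle controls. Firefly signal normalized to Renilla.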

[6] = Half life in phosphate buffer pH 7.4 at 10 uM by HPLC analysis; format: physicochemical
Summary of the method: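 Degradation followed by HPLC, and half-life determined where degradation occurred.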

[7] = system: H9; experiment: Cardiogenic activity in human H9 cells after 14 days by MYH6-mCherry reporter gene assay relative to 4-[(1R,2S,6R,7S)-3,5-dioxo-4-azatricyclo[5.2.1.0~2,6~]dec-8-en-4-yl]-N-quinolin-8-ylbenzamide; format: functional
Summary of the method: (§1)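 hESC embryoid bodies grown to day 4, dissociated to single cells and plated in 384-well format with serial compound dilutions. At day 10 switched to serum-free medium with T3. At day 14 moved to PBS and imaged for red fluorescence. Total area and intensity of the MYH6-mCherry reporter were quantified per well and expressed as percent cardiogenesis, with the reference set to 100% at its maximum.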

[8] = system: H9; experiment: Cardiogenic activity in human H9 cells at 10 uM after 14 days by MYH6-mCherry reporter gene assay relative to 4-[(1R,2S,6R,7S)-3,5-dioxo-4-azatricyclo[5.2.1.0~2,6~]dec-8-en-4-yl]-N-quinolin-8-ylbenzamide; format: functional; summary of the method: as §1

| IC50 [1] | half-life at 10 µM [6] | SMILES | Activity [2] | fold change (FC) [3] | fold change (FC) [4] | inhibition [5] | Activity [7] | Activity ([7]; record 2) | Activity [8] |
| --- | --- | --- | --- | --- | --- | --- | --- | --- | --- |
| 51 nM | – | Oc1nc(-c2ccc(C(F)(F)F)cc2)nc2c1CSCC2 | Non-toxic | 1000 | – | – | – | – | – |
| 538 nM | – | Cc1ccc2nc(NC(=O)CSc3nc4c(c(=O)n3-c3ccc(F)cc3)SCC4)sc2c1 | Non-toxic | – | 1000 | – | – | – | – |
| 119 nM | 228 min | O=C(Nc1ccc(N2C(=O)[C@@H]3[C@@H]4CC[C@@H](C4)[C@@H]3C2=O)cc1)c1cccc2cccnc12 | – | – | – | 91% | 1% | – | – |
| 93 nM | – | O=C1[C@@H]2[C@@H]3CC[C@@H](C3)[C@@H]2C(=O)N1[C@H]1CC[C@H](C(=O)Nc2cccc3ccncc23)CC1 | – | – | – | 91% | Dose-dependent effect | 25% | 24% |
